Screens (PubChem)
Only some compounds are listed: those with a hit (about 3.5% of all), similar ones and a draw of the others.
rCAG RNA binder – binds r(CAG) RNA repeats; r(CAG) RNA repeat, TO-PRO-1 dye displacement fluorescence; AID 651821; inhibition, % at 3 µM; hit rate 1.3% among 370,000;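 active = inhibition above the plate cutoff, the mean of all test compounds on that plate plus 3 SD, cut at about 35% in these data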;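 note: higher means more dye released from RNA so lower well fluorescence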
TCR-CD3 inh – inhibitors of human TCR-CD3 interaction; TAMRA-labeled TCR probe fluorescence, biochemical; inhibition, % at 9.4 µM; hit rate 0.37% among 360,000; AID 651800; in the data active = inhibition above about 19%;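 note: recombinant mutant TCR 2C K166C tagged with TAMRA read by polarization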
ABHD4 inh – ABHD4 (mouse) inhibition, primary FP screen | purified mABHD4, FP-Rh probe fluorescence polarization | inhibition, % at 8.92 µM | hit rate 0.54% among 370,000 | AID 720543;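 active = inhibition exceeding the mean over every tested compound plus 3 SD, cut at about 30% in these data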
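Assay system: mABHD4 protein; medium: HEPES pH 7.0, NaCl, Pluronic buffer; dosing: 8.92 µM, single dose; schedule: 45 min + 60 min at 25 °C; signal: FP readout, ex 525 nm / em 598 nm; read-out: normalized percent inhibition of probe labeling; repeats: single replicate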
PRMT1 inh – blocks human protein arginine methyltransferase 1; Q99873; recombinant PRMT1, activity-based probe fluorescence polarization; inhibition, % at 2.79 µM; hit rate 1.3% among 370,000; AID 652257;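 active = inhibition above about 21% made by adding two undisclosed values, limit read from the data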
Target sequence (Q99873 whole entry, looked up): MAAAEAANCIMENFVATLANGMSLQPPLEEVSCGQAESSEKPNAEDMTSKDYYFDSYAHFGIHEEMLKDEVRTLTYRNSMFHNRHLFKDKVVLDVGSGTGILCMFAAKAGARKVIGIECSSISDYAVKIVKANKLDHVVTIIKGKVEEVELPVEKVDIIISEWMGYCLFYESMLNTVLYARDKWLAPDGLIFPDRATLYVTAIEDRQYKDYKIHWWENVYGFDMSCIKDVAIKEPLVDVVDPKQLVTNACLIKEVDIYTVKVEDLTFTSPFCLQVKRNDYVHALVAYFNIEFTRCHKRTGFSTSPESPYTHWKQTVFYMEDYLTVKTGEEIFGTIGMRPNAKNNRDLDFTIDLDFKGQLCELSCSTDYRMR
SIAE inh – human SIAE inhibition, primary screen; AID 1053197; hit rate 0.69% among 370,000; Q9HAT2; SIAE FP-Rh probe binding, fluorescence polarization; inhibition, % at 9.66 µM;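 active = inhibition above a cutoff: mean of compounds within the control limits plus 3 SD of those, cut at about 17% in these data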
HTRA1 inhibitor – HTRA1 (human) protease inhibition; recombinant HTRA1, FP-rhodamine activity-based probe, fluorescence polarization; Q92743; hit rate 0.5% among 340,000; AID 504803; inhibition, % at 5.96 µM; in the data active = inhibition above about 36%
Large screens that a line does not name were inactive.

C[C@H](O)[C@@H]1C(=O)N2CCc3c([nH]c4c(-c5ccc6c(c5)OCO6)cccc34)[C@@H]2C[C@@H]1N(C)C(=O)OCc1ccccc1	none (no result: TCR-CD3 inh, HTRA1 inhibitor)
O=C1CC(NCc2ccc(F)cc2)C(=O)N1c1ccccc1 (stereo not drawn)	PRMT1 inh 22
O=C(/C=C/c1ccc(O)c(O)c1)OC(Cc1ccc(O)c(O)c1)C(=O)O (stereo not drawn)	none
Cc1ccc(CN2CCCCC(NC(=O)Nc3ccccc3F)C2=O)cc1 (stereo not drawn)	none (no result: TCR-CD3 inh, HTRA1 inhibitor)
COCCNC(=O)c1ccc(N2CC3CC(C2)c2cccc(=O)n2C3)c(NC(=O)c2cc(OC)cc(OC)c2)c1 (stereo not drawn)	none
O=C(Cc1cc(=O)oc2cc(O)ccc12)N[C@@H](Cc1c[nH]c2ccccc12)C(=O)O	none
CCOC(=O)N1CCC2(CC1)C(C#N)=C(N)Oc1n[nH]c(C)c12	none
C[C@H](NC(=O)c1cc2c([nH]c3ccccc32)c(-c2ccccc2)n1)C(=O)O	none
CC(=O)Oc1cc2oc(=O)cc(C)c2cc1OC(C)=O	PRMT1 inh 21
Cc1nc2c(=O)[nH]c(=S)n(C)c2nc1C	PRMT1 inh 23
O=[N+]([O-])c1cccc(S(=O)(=O)Nc2ccc(-c3ccc(N4CCCC4)nn3)cc2)c1	none
O=C(Nc1nnc(-c2cccs2)o1)c1cc(-c2ccccc2)nc2ccccc12	rCAG RNA binder 44
COc1cccc(N=Nc2c(N)[nH]n3c(=O)cc(-c4ccccc4)nc23)c1	none
CN(Cc1ccccc1)S(=O)(=O)c1cccc(C(=O)OCc2ccc(C(F)(F)F)cc2)c1	none (no result: TCR-CD3 inh, HTRA1 inhibitor)
Cc1cc(-c2csc(NCc3ccccc3)n2)c(C)n1C	HTRA1 inhibitor 37 (no result: rCAG RNA binder, TCR-CD3 inh, ABHD4 inh, PRMT1 inh, SIAE inh)
O=C(O)c1cc(-c2ccc(/C=C3\NC(=O)N(c4ccccc4)C3=O)o2)ccc1Cl	none
O=C(NCc1ccccc1)C(c1cccc2ccccc12)n1c(=O)c(-c2ccco2)nc2ccccc21 (stereo not drawn)	rCAG RNA binder 38 (no result: HTRA1 inhibitor)
CCCCN(C)CCn1c(=S)[nH]c2ccc(N3CCOCC3)cc2c1=O	PRMT1 inh 24
Cc1nc2cc(C(=O)N3CCN(C(=O)C(Cl)Cl)CC3)ccc2n1C1CCCC1	none (no result: TCR-CD3 inh, HTRA1 inhibitor)
COc1ccc(-n2c(-c3ccc(Cl)cc3)c[nH]c2=S)cc1	PRMT1 inh 24
COC(=O)c1cc(-c2cccs2)c(=O)n2c1CCC2	none (no result: TCR-CD3 inh, HTRA1 inhibitor)
CCC1=C/C(=C/c2sc3ccccc3[n+]2CC)CC(C)(C)C1	PRMT1 inh 37 (no result: HTRA1 inhibitor)
Cc1ccc(C)c(Cn2c(=O)n(CCC(=O)NCc3ccco3)c(=O)c3ccccc32)c1	none
CN(Cc1ccccc1)C(=O)OCc1cn(Cc2ccc(F)c(F)c2)nn1	none (no result: TCR-CD3 inh, HTRA1 inhibitor)
O=C(O)c1cccc(-n2cccc2/C=C/[N+](=O)[O-])c1	PRMT1 inh 26
COc1ccc(O)c(/C=N/c2sc(C)c(C)c2C#N)c1	PRMT1 inh 24
O=C(CSc1nnc(-c2cccnc2)n1-c1ccccc1)Nc1ccc(OCc2ccccc2)cc1	none (no result: TCR-CD3 inh, HTRA1 inhibitor)
Cc1ccc(-c2nc3c(Cl)cc(C(F)(F)F)cn3c2Cc2ccccc2C(F)(F)F)cc1	rCAG RNA binder 35 (no result: HTRA1 inhibitor)
Nc1nnc(CC(=O)N/N=C/c2cc([N+](=O)[O-])cc(Br)c2O)s1	rCAG RNA binder 59, TCR-CD3 inh 34, ABHD4 inh 39
COc1ccc(CNC2CCC23CCC(c2ccccc2)CC3)cc1OC (stereo not drawn)	none (no result: rCAG RNA binder, TCR-CD3 inh, HTRA1 inhibitor)
C=C1C(=O)[C@@]23[C@H](O)C[C@@H]4C(C)(C)CC[C@H](O)[C@]4(C)[C@@H]2C[C@H](O)[C@@H]1[C@H]3O	PRMT1 inh 22
CN(C)CCCn1c(SCC(=O)N2CC(=O)Nc3ccccc32)nc2ccccc2c1=O	PRMT1 inh 21
O=C(c1cc(Cl)cc(Cl)c1)N1CCC(Oc2cccnc2)CC1	none (no result: TCR-CD3 inh, HTRA1 inhibitor)
Cc1cccc(C(=O)N/C(=C\c2ccco2)C(=O)N2CCCC2)c1	PRMT1 inh 23
Cc1ccc(/C=C/C(=O)c2ccc(O)cc2)cc1	none
N#CC(c1ccc(Cl)cc1)c1ccc2c(C(F)(F)F)cc(C(F)(F)F)nc2n1 (stereo not drawn)	SIAE inh 23
